Legend:
[1] = tested on: RAW264.7; test: Antiinflammatory activity against mouse RAW264.7 cells assessed as reduction in LPS-induced PGE2 level incubated for 1 hr followed by LPS stimulation and measured after 24 hrs by ELISA; format: functional, cell-based
How it was run: (§1)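 RAW 264.7 cells (DMEM, 10% FBS, 37 °C, 5% CO2) plated at 2×10^5 cells/mL and left overnight. Compounds (0.1, 1, 10 µM) or NS-398 given for 1 h, then LPS 10 ng/mL for 24 h. Culture medium assayed by ELISA: competitive colorimetric for PGE2/TNF-α, mouse DuoSet for TNF-α/IL-6. IC50 is the concentration lowering the mediator to 50%.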

[2] = biological target: T1, Inhibitor of nuclear factor kappa-B kinase subunit beta (Homo sapiens, UniProt O14920); test: Allosteric inhibition of IKKbeta (unknown origin) using 5FAM-GRHDSGLDSMK-NH2 as substrate incubated for 10 mins followed by substrate addition and measured immediately by TR-FRET assay
T1 sequence (O14920 whole entry): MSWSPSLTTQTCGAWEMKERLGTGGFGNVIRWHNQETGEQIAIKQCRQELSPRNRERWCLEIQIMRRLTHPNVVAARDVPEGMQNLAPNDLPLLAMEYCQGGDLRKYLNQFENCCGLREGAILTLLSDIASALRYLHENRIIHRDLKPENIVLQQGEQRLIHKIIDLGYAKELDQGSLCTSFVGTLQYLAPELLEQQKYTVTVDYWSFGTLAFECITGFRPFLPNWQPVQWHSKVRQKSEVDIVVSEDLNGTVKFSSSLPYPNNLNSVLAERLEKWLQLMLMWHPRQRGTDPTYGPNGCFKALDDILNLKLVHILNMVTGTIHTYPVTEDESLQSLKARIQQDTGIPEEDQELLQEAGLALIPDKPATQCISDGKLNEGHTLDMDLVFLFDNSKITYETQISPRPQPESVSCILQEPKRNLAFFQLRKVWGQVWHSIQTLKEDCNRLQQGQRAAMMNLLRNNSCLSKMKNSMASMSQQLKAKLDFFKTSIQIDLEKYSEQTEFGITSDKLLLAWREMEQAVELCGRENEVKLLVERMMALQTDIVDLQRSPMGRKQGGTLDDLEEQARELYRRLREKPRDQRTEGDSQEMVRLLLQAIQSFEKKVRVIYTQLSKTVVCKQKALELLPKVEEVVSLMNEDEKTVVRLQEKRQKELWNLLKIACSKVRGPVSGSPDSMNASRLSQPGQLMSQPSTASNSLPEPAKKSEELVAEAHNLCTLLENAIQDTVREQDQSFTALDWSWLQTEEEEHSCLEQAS
How it was run: (§2)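 Kinetic IMAP TR-FRET run with 0.5 µg/mL IKK2 in 10 mM Tris-HCl pH 7.2, 10 mM MgCl2, 0.05% NaN3, 1 mM DTT, 0.01% Tween-20. Compound (ten doses, 30 to 0.001 µM) pre-incubated with enzyme 10 min, then 1 µM IκBα-derived substrate and 3 µM ATP added. Room temperature. Reactions run 0, 20, 40 or 60 min. Ten-point curves fitted by nonlinear regression.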

[3] = Cytotoxicity against non-stimulated mouse RAW264.7 cells upto 10 uM after 24 hrs by MTT assay; conditions: raw264.7, 24 h
[4] = tested on: RAW264.7; test: Cytotoxicity against mouse RAW264.7 cells assessed as reduction in cell viability at 6 uM incubated for 24 hrs by MTT assay; format: cell-based; conditions: raw264.7, 24 h
How it was run: (§3)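 MTT viability in RAW 264.7 cells seeded at 1×10^5 cells/mL and incubated overnight. Compounds added with or without LPS (1 µg/mL) for 24 h. MTT for 4 h at 37 °C, formazan dissolved in DMSO, absorbance read at 540 nm. IC80 is the concentration reducing viability to 80% with LPS.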

[5] = biological target: T2, Inhibitor of nuclear factor kappa-B kinase subunit beta (Homo sapiens) (UniProt O14920); test: Allosteric inhibition of IKKbeta (unknown origin) using 5FAM-GRHDSGLDSMK-NH2 as substrate at 0.001 to 30 uM pretreated for 10 mins followed by substrate addition measured immediately by TR-FRET assay; conditions: filed as negative allosteric modulator, dose 0.001-30 µM
T2 sequence (whole entry): T1 sequence (O14920 whole entry)
How it was run: (§4)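 IKK2 (0.5 µg/mL) in 10 mM Tris-HCl pH 7.2, 10 mM MgCl2, 0.05% NaN3, 1 mM DTT, 0.01% Tween-20, room temperature. Compound (30 to 0.001 µM, ten roughly three-fold dilutions) preincubated 10 min with enzyme. Reaction started with 1 µM 5FAM-IκBα peptide and 3 µM ATP, run 0, 20, 40 or 60 min. IMAP binding reagent/terbium donor detection, TR-FRET read at 495/520 nm. Kobs fitted against concentration by nonlinear regression.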

[6] = biological target: T1, Inhibitor of nuclear factor kappa-B kinase subunit beta; test: Allosteric inhibition of IKKbeta (unknown origin) using 5FAM-GRHDSGLDSMK-NH2 as substrate incubated for 10 mins followed by substrate addition and measured after 20 mins by TR-FRET assay; how it was run: as §2
[7] = biological target: T2, Inhibitor of nuclear factor kappa-B kinase subunit beta (Homo sapiens); test: Allosteric inhibition of IKKbeta (unknown origin) at 0.001 to 30 uM using 5FAM-GRHDSGLDSMK-NH2 as substrate incubated for 10 mins followed by substrate addition and measured after 60 mins by TR-FRET assay relative to control; conditions: filed as negative allosteric modulator, dose 0.001-30 µM, time 70.0 min; how it was run: as §4
[8] = biological target: T1, Inhibitor of nuclear factor kappa-B kinase subunit beta; test: Allosteric inhibition of IKKbeta (unknown origin) using 5FAM-GRHDSGLDSMK-NH2 as substrate incubated for 10 mins followed by substrate addition and measured after 40 mins by TR-FRET assay; how it was run: as §2
[9] = tested on: RAW264.7; test: Antiinflammatory activity against mouse RAW264.7 cells assessed as reduction in LPS-induced IL-6 level incubated for 1 hr followed by LPS stimulation and measured after 24 hrs by ELISA; format: functional, cell-based; how it was run: as §1
[10] = biological target: T2, Inhibitor of nuclear factor kappa-B kinase subunit beta (Homo sapiens); test: Allosteric inhibition of IKKbeta (unknown origin) at 0.001 to 30 uM using 5FAM-GRHDSGLDSMK-NH2 as substrate incubated for 10 mins followed by substrate addition and measured after 20 mins by TR-FRET assay relative to control; conditions: filed as negative allosteric modulator, dose 0.001-30 µM, time 30.0 min; how it was run: as §4
[11] = Effect on NO production in non-stimulated mouse RAW264.7 cells at 10 uM after 24 hrs by Griess reagent based assay; conditions: raw264.7, 24 h
[12] = tested on: RAW264.7; test: Antiinflammatory activity against mouse RAW264.7 cells assessed as reduction in LPS-induced TNF-alpha level at 10 uM incubated for 1 hr followed by LPS stimulation and measured after 24 hrs by ELISA relative to control; format: functional; conditions: time 25 hrs; how it was run: as §1
[13] = tested on: RAW264.7; test: Antiinflammatory activity against mouse RAW264.7 cells assessed as reduction in LPS-induced PGE2 production at 10 uM incubated for 1 hr followed by LPS stimulation and measured after 24 hrs by ELISA (reference value: 33.64 ng/ml); format: functional; conditions: time 25 hrs; how it was run: as §1
[14] = biological target: T2, Inhibitor of nuclear factor kappa-B kinase subunit beta (Homo sapiens); test: Allosteric inhibition of IKKbeta (unknown origin) at 0.001 to 30 uM using 5FAM-GRHDSGLDSMK-NH2 as substrate incubated for 10 mins followed by substrate addition and measured after 40 mins by TR-FRET assay relative to control; conditions: filed as negative allosteric modulator, dose 0.001-30 µM, time 50.0 min; how it was run: as §4
[15] = tested on: RAW264.7; test: Cytotoxicity against mouse RAW264.7 cells assessed as reduction in cell viability incubated for 24 hrs in presence of LPS by MTT assay; format: cell-based; conditions: RAW264.7, 24 h; how it was run: as §3

| Compound | IC50 [1] | IC50 [2] | Activity [3] | Activity [4] | inhibition [5] | IC50 [6] | inhibition [7] | IC50 [8] | IC50 [9] | inhibition [10] | Activity [11] | inhibition at 10 µM [12] | Activity [13] | inhibition [14] | IC80 [15] |
| --- | --- | --- | --- | --- | --- | --- | --- | --- | --- | --- | --- | --- | --- | --- | --- |
| CN1CCN(CCCOc2ccc(N3C(=O)S/C(=C\c4ccc(Oc5ccc(C#N)cc5)cc4)C3=O)cc2)CC1 | 9830 nM | 575 nM | Non-Toxic | Non-Toxic | -9.33% | 347 nM | -0.38% | 251 nM | > 10000 nM | -7.14% | Non-Toxic | 80% | 16.53 ng/mL | -4.47% | > 10000 nM |
| CN1CCN(CCCCCOc2cccc(N3C(=O)S/C(=C\c4ccc(Oc5ccc([N+](=O)[O-])cc5)cc4)C3=O)c2)CC1 | > 10000 nM | 347 nM | Non-Toxic | Non-Toxic | -5.63% | 245 nM | -3.88% | 219 nM | > 10000 nM | -3.68% | Non-Toxic | 84% | 19.04 ng/mL | -8.33% | > 10000 nM |

From ChEMBL document CHEMBL4680142, “Thiazolidine-2,4-dione-based irreversible allosteric IKK-β kinase inhibitors: Optimization into in vivo active anti-inflammatory agents” (Eur J Med Chem, 2020)
